Source: ChEMBL document CHEMBL1123566, “Synthesis and cardiac electrophysiological activity of 2- and 3-[(substituted phenyl)alkyl]quinuclidines. Structure-activity relationships” (1987)
Values joined by “and” are separate entries in the source; they are usually repeats but may differ in a detail not shown here. Equal entries are not always repeated.

How the values were obtained:
Canis familiaris [1] = species: Canis familiaris; test: In vitro electrophysiological evaluation in canine cardiac ventricular muscle reported as % change for the functional refractory period (FRP) concentration range of 0.1-10 uM; parameters: species or system Canis lupus familiaris, Muscle tissue
Outline: (§1)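 Canine right ventricular/papillary muscle strips in oxygenated Tyrode's, extracellular extra-stimulus conduction-interval method. FRP and CT are read from conduction-interval curves before and during rising concentrations. Compound is a 10 mM aqueous stock diluted into Tyrode's. Each strip is used once as its own control. Readouts are percent change from control at 10 μM, plus the maximum change with its concentration.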

Canis familiaris [2] = species: Canis familiaris; test: In vitro electrophysiological evaluation in canine cardiac Purkinje fibres reported as percent change Vmax concentration range of 0.01-100 uM; […]; type: functional; conditions: Canis lupus familiaris; Purkinje fiber
Outline: (§2)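 Canine cardiac Purkinje fibers, intracellular recording, paced at a basic cycle length of 1 s. APD95 and Vmax are recorded together across cumulative concentrations. Compound is a 10 mM aqueous stock diluted into Tyrode's solution. Each fiber is used once as its own control. Readouts are percent change from control at 10 μM, and the maximum change with the concentration where it occurred.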

Canis familiaris [3] = test: Heart rate was determined by intraduodenal administration of two dosages of 10 mg/kg of (high dose) compound in anesthetized dogs. Value was reported for experiment 1; type: functional, Canis lupus familiaris
Outline: (§3)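 Anesthetized dogs; compound given intraduodenally, generally as two doses, the second a cumulative (high) dose. LV functional refractory period and conduction time measured 15, 30 and 45 min after dosing; heart rate and blood pressure measured during nonpacing intervals. Values are % change from control, given per individual animal. Active if FRP or CT prolonged by ≥12%.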

Canis familiaris [4] = test: Conduction time was determined by intraduodenal administration of two dosages of 1 mg/kg (low dose) of compound in anesthetized dogs. Value was reported for experiment 3; type: functional, Canis lupus familiaris
Outline: (§4)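 Anesthetized dogs given the compound intraduodenally, generally as two doses with the second a cumulative total (low/high). FRP and CT measured at 15, 30 and 45 min after dosing. HR and BP taken during nonpacing intervals. Values are percent change from control per animal. Activity criterion is FRP or CT prolonged ≥12%. Vehicle: 5% dextrose in water/tragacanth.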

Canis familiaris [5] = test: Mean arterial blood pressure was determined by intraduodenal administration of two dosages of 1 mg/kg of (low dose) compound in anesthetized dogs. Value was reported for experiment 3; type: functional, Canis lupus familiaris
Outline: (§5)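 Anesthetized dogs, usually given two intraduodenal doses, with the second dose cumulative (low/high). Left ventricular FRP and CT were determined at 15, 30 and 45 min after dosing. HR and BP were measured during nonpacing intervals. Values are % change from control at low/high dose, for individual animals. The vehicle-stability set used 5% dextrose in water/tragacanth (n = 8).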

Canis familiaris [6] = species: Canis familiaris; test: In vitro electrophysiological evaluation in canine cardiac ventricular muscle reported as maximum % change for conduction time(CT) at 0.1-100 uM concentration range; type: functional, Canis lupus familiaris, Muscle tissue
Outline: (§6)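 Canine right ventricle and papillary muscle strips in oxygenated Tyrode's solution, fitted with stimulating and recording electrodes. The extra-stimulus conduction-interval method was adapted for in vitro use. FRP and CT were read from a conduction-interval curve before and after various compound concentrations, and expressed as percent change from control. Compounds were taken from 10 mM deionized-water stock into Tyrode's. Each strip was used once as its own control.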

Canis familiaris [7] = test: Conduction time was determined by intraduodenal administration of two dosages of 1 mg/kg (low dose) of compound in anesthetized dogs. Value was reported for experiment 2; type: functional, Canis lupus familiaris; outline: as §4
Canis familiaris [8] = test: Conduction time was determined by intraduodenal administration of two dosages of 10 mg/kg of compound in anesthetized dogs. Value was reported for experiment 1; type: functional, Canis lupus familiaris; outline: as §4
Canis familiaris [9] = test: Heart rate was determined by intraduodenal administration of two dosages of 3 mg/kg of (low dose) compound in anesthetized dogs. Value was reported for experiment 1; type: functional, Canis lupus familiaris; outline: as §3
Canis familiaris [10] = test: Left ventricular refractory period was determined by intraduodenal administration of two dosages (high/low) of 10 g/kg of compound in anesthetized dogs. Value was reported for experiment 3; type: functional, Canis lupus familiaris, Cardiac ventricle; conditions: in the assay text read “10 mg/kg” for “10 g/kg”; outline: as §5
Canis familiaris [11] = test: Mean arterial blood pressure was determined by intraduodenal administration of two dosages of 3 mg/kg of (high dose) compound in anesthetized dogs. Value was reported for experiment 2; type: functional, Canis lupus familiaris; outline: as §5
Canis familiaris [12] = species: Canis familiaris; test: In vitro electrophysiological evaluation in canine cardiac Purkinje fibres reported as maximum percent change Vmax concentration range of 0.1-10 uM; type: functional; conditions: Canis lupus familiaris; Purkinje fiber; outline: as §2
Canis familiaris [13] = species: Canis familiaris; test: In vitro electrophysiological evaluation in canine cardiac ventricular muscle reported as % change for conduction time(CT) at 0.1-10 uM concentration range; Minimal (<IO%increase or a decrease in CT); type: functional, Canis lupus familiaris, Muscle tissue; outline: as §1
Canis familiaris [14] = species: Canis familiaris; test: In vitro electrophysiological evaluation in canine cardiac Purkinje fibres reported as maximum percent change Vmax concentration range of 0.01-100 uM; […]; type: functional; conditions: Canis lupus familiaris; Purkinje fiber; outline: as §2
Canis familiaris [15] = test: Conduction time was determined by intraduodenal administration of two dosages of 10 mg/kg (high dose) of compound in anesthetized dogs. Value was reported for experiment 3; type: functional, Canis lupus familiaris; outline: as §4
Canis familiaris [16] = test: Conduction time was determined by intraduodenal administration of two dosages of 3 mg/kg (high dose) of compound in anesthetized dogs. Value was reported for experiment 3; type: functional, Canis lupus familiaris; outline: as §4
Canis familiaris [17] = species: Canis familiaris; test: In vitro electrophysiological evaluation in canine cardiac Purkinje fibres reported as percent change Vmax concentration range of 1-100 uM; type: functional; conditions: Canis lupus familiaris; Purkinje fiber; outline: as §2
Canis familiaris [18] = test: Mean arterial blood pressure was determined by intraduodenal administration of two dosages of 10 mg/kg of (high dose) compound in anesthetized dogs. Value was reported for experiment 1; type: functional, Canis lupus familiaris
Outline: (§7)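 Anesthetized dogs received two intraduodenal doses, the second cumulative (low dose/high dose). Left ventricular FRP and CT were measured 15, 30 and 45 min after dosing. Heart rate and mean blood pressure were taken during nonpacing intervals. Values are percent change from control. The vehicle was 5% dextrose in water/tragacanth. Activity was defined as ≥12% prolongation of FRP or CT.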

Canis familiaris [19] = species: Canis familiaris; test: In vitro electrophysiological evaluation in canine cardiac Purkinje fibres reported as % change for action potential duration at 0.1-10 uM concentration range; type: functional, Canis lupus familiaris, Purkinje fiber
Outline: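 Canine cardiac Purkinje fibres, intracellular microelectrode recording, paced at a basic cycle length of 1 s. APD95 and Vmax read simultaneously. Compound: 10 mM stock in deionized water, diluted into Tyrode's solution, tested over the stated concentration range. Each fibre used once as its own control. Result is % change from control, given at 10 µM or as the maximum with its concentration. M = <10% decrease or an increase in Vmax.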

Canis familiaris [20] = test: Left ventricular refractory period was determined by intraduodenal administration of two dosages of 3 mg/kg of (low dose) compound in anesthetized dogs. Value was reported for experiment 1; type: functional, Canis lupus familiaris, Cardiac ventricle; outline: as §7
Canis familiaris [21] = test: Heart rate was determined by intraduodenal administration of two dosages of 3 mg/kg of (high dose) compound in anesthetized dogs. Value was reported for experiment 3; type: functional, Canis lupus familiaris; outline: as §4
Canis familiaris [22] = species: Canis familiaris; test: In vitro electrophysiological evaluation in canine cardiac ventricular muscle reported as % change for the functional refractory period (FRP) concentration range of 0.1-100 uM; parameters: species or system Canis lupus familiaris, Muscle tissue; outline: as §6
Canis familiaris [23] = test: Conduction time was determined by intraduodenal administration of two dosages of 3 mg/kg (high dose) of compound in anesthetized dogs. Value was reported for experiment 2; type: functional, Canis lupus familiaris; outline: as §4
Canis familiaris [24] = test: Heart rate was determined by intraduodenal administration of two dosages of 1 mg/kg of (low dose) compound in anesthetized dogs. Value was reported for experiment 3; type: functional, Canis lupus familiaris; outline: as §4
Canis familiaris [25] = species: Canis familiaris; test: In vitro electrophysiological evaluation in canine cardiac Purkinje fibres reported as percent change Vmax concentration range of 0.1-10 uM; type: functional; conditions: Canis lupus familiaris; Purkinje fiber; outline: as §2

CCCCCCC[N+](CC)(CC)CCCCc1ccc(Cl)cc1.O=P([O-])(O)O [CLOFILIUM PHOSPHATE]
FRP (Canis familiaris [1]): 38% | Vmax (Canis familiaris [2]): < 10% | HR (Canis familiaris [3]): -24% | CT (Canis familiaris [4]): 0% | Mean blood pressure (Canis familiaris [5]): -3% | CT (Canis familiaris [6]): 19% | CT (Canis familiaris [7]): -5% | CT (Canis familiaris [8]): -7% | HR (Canis familiaris [9]): -9% | L (Canis familiaris [10]): 23% | Mean blood pressure (Canis familiaris [11]): -14% | Vmax (Canis familiaris [12]): -11% | CT (Canis familiaris [13]): <10% | Vmax (Canis familiaris [14]): < 10% | CT (Canis familiaris [15]): -11% | CT (Canis familiaris [16]): -7% | Vmax (Canis familiaris [17]): -50% and -49% | Mean blood pressure (Canis familiaris [18]): -11% | APD95 (Canis familiaris [19]): 52% | LV FRP (Canis familiaris [20]): 10% | HR (Canis familiaris [21]): -7% | FRP (Canis familiaris [22]): 11% and 5% | CT (Canis familiaris [23]): -7% | HR (Canis familiaris [24]): -2% | Vmax (Canis familiaris [25]): -11%
